What was measured:
[1] = system: Na+ currents in mouse CAD cells; conditions: cited from earlier work
rat = conditions: oral; cited from earlier work
mice [2] = conditions: ip; cited from earlier work
[3] = system: Na+ currents in mouse CAD cells; test: Whole-cell patch-clamp electrophysiology of Na+ currents in CAD cells; assay type: cell-based
[4] = system: Na+ currents in rat embryonic cortical neurons; test: Whole-cell patch-clamp electrophysiology of Na+ currents in cortical neurons; assay type: cell-based; conditions: 20 μM
Procedure, shortened: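 Cortical neurons from embryonic day 19 rat cortices were cultured 7–10 days in vitro. Whole-cell voltage clamp was run at room temperature in external solution containing 100 mM NaCl, TEA-Cl, CdCl2, NiCl2 and 4-AP (HEPES, pH 7.3), with 20 μM test compound or 0.1% DMSO control. Slow inactivation was read as the fraction of current available at −50 mV. V1/2 and k came from Boltzmann fits to individual recordings, averaged as mean ± SEM.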

mice [5] = test: iv Metrazol test; assay type: in vivo; conditions: ip, 25 mg/kg and 81 mg/kg
mice [6] = test: Maximal electroshock seizure; assay type: in vivo; conditions: Mus musculus, ip, read-out: MES ED50
mice [7] = conditions: cited from earlier work

## NCc1ccc(OCc2cccc(F)c2)cc1 [Compound 22]
[1]
  effect on fast inactivation: affected fast inactivation
  frequency (use)-dependent blockage of Na+ currents: displayed frequency (use)-dependent blockage

## CCCC(CCC)C(=O)O [valproate]
rat
  MES ED50: 490 [0.5] (350-730) mg/kg
Mice [2]
  MES ED50: 270 [0.25] (250-340) mg/kg

## CCC1(c2ccccc2)C(=O)NC(=O)NC1=O [phenobarbital]
rat
  MES ED50: 9.1 [5.0] (7.6-12) mg/kg
Mice [2]
  MES ED50: 22 [1.0] (15-23) mg/kg

## Cl.NCc1ccc(-c2cccc(OC(F)(F)F)c2)cc1 [Compound 8, (3′-Trifluoromethoxybiphenyl-4-yl)methylammonium Chloride]
[3]
  effect on Na+ channel steady-state activation: did not affect
  effect on slopes of fast inactivation: not affected
[3]; 10 μM, 10 Hz
  frequency (use)-dependent inhibition of Na+ currents: did not exhibit
[4]
  effect on steady-state activation (V1/2 and k): unchanged
  frequency (use)-dependent inhibition of Na+ currents: did not exhibit
[4]; vehicle DMSO 0.41
  extent of slow inactivation (fraction of current available at −50 mV): 0.17 ± 0.03
[4]; vs control
  change in slope values of fast inactivation: no commensurate significant changes
  hyperpolarizing shift of V1/2 of steady-state fast inactivation: ~15.7 mV
Mice [5]
  seizure threshold vs control group: no statistical difference from the control group

## Cl.NCc1ccc(-c2ccccc2)cc1 [Compound 2, (Biphenyl-4-yl)methylammonium Chloride]
Mice [6]
  ED50: 30 to 100 mg/kg

## COC[C@@H](NC(C)=O)C(=O)NCc1ccccc1 [Compound 1, Lacosamide]
Mice [7]
  anticonvulsant activity in scMet model: did not display anticonvulsant activity
